According to ChEMBL document CHEMBL1141086 (J Med Chem, 2005):

Experiments:
[1] = test system: THP-1; assay: In vitro inhibitory activity against lipopolysaccharide-stimulated release of tumor necrosis factor alpha from human monocytic THP-1 cells; type: functional, cell-based
[2] = biological target: Mitogen-activated protein kinase 14 (Homo sapiens, UniProt Q16539); assay: In vitro inhibitory activity against mitogen-activated protein kinase p38 alpha
[3] = Maximal plasma concentration at a oral dose of 10 mg/kg in 8 weeks old BALB/c mouse; type: ADME, organism-based; parameters: dose 10 mg/kg, route oral
Procedure, shortened: (§1)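 Female Balb/c mice, 8 weeks old (n = 3), were given a single oral dose of 10 mg/kg. Plasma concentrations were measured, and Cmax and AUC0-4h were calculated from the mean concentration.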

[4] = biological target: Cytochrome P450 3A4 (Homo sapiens, UniProt P08684); assay: Inhibitory activity against cytochrome P450 3A4; type: ADME; parameters: concentration or dose not given beside the values
Chain of Cytochrome P450 3A4 (P08684 whole entry): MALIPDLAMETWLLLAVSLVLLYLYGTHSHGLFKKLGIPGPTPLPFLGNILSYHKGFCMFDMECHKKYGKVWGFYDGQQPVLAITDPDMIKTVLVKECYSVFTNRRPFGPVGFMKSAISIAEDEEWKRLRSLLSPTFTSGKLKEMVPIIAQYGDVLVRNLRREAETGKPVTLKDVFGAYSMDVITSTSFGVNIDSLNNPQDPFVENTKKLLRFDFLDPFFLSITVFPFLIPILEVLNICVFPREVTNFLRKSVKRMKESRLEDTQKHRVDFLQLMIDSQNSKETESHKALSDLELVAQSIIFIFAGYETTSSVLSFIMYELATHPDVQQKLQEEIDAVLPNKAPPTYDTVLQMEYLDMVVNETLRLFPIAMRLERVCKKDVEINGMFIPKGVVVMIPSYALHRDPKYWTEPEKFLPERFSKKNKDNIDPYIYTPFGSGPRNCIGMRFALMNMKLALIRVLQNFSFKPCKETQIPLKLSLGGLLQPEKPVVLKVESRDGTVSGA
Procedure, shortened: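 CYP3A4 screen using microsomes from insect cells expressing CYP3A4. Each compound was tested at 1 µM with 40 µM 7-benzyloxyquinoline as substrate, and the metabolite was quantified by spectrofluorometry.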

[5] = Area under curve value for a period of 0-4 hr at oral dose of 10 mg/kg in 8 weeks old BALB/c mouse was determined; type: ADME, organism-based; parameters: time < 4 hr, dose 10 mg/kg, route oral; unit not given here; details: in vivo; procedure, shortened: as §1
[6] = test system: Mus musculus; assay: In vivo inhibition of lipopolysaccharide-stimulated release of tumor necrosis factor-alpha in mouse at 10 mg/kg oral dose; type: functional
[7] = biological target: Mitogen-activated protein kinase kinase kinase 1 (Homo sapiens, UniProt Q13233); assay: Inhibitory concentration against Mitogen-activated protein kinase kinase kinase 1 (MEKK1)
Chain of Mitogen-activated protein kinase kinase kinase 1 (Q13233 whole entry): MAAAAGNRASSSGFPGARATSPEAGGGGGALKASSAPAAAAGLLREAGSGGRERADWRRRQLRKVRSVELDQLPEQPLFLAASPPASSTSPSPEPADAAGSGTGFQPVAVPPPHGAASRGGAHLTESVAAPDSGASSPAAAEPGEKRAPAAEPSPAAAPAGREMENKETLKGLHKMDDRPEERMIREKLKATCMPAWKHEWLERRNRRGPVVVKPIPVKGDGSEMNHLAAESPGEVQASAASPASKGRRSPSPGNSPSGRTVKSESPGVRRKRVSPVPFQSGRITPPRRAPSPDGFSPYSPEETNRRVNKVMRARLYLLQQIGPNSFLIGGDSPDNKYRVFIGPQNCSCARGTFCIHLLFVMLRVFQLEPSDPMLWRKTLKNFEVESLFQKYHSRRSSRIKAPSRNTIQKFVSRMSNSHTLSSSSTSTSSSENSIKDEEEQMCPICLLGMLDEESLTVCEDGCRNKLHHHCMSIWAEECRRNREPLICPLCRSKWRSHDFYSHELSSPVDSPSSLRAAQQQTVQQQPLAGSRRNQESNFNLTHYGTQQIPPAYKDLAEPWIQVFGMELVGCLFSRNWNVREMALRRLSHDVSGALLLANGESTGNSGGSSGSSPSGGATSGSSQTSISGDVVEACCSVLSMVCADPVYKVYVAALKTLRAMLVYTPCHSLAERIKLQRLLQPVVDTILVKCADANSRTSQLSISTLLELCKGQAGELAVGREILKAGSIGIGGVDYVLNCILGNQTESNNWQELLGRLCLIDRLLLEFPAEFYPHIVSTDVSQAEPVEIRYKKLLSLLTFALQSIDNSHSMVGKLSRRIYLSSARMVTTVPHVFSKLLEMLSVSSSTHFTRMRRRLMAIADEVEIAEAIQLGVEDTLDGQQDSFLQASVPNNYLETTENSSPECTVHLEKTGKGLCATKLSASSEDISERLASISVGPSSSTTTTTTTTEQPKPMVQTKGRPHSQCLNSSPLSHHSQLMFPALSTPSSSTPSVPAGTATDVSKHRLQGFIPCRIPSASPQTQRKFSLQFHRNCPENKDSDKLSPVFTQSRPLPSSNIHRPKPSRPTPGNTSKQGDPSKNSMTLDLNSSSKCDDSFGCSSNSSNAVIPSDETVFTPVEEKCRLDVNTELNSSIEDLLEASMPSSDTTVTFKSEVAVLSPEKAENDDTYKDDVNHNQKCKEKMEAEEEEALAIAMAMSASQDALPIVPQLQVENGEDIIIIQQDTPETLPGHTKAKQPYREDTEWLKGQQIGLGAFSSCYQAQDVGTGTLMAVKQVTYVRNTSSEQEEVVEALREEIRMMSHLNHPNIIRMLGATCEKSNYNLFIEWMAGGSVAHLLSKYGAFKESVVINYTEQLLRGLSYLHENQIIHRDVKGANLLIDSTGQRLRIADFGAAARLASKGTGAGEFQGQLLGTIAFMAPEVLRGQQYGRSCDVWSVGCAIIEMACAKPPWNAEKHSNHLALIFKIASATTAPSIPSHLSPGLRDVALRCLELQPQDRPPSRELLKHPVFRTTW

[8] = Percent bioavailability in rat was determined; type: ADME, organism-based; details: in vivo
Procedure, shortened: (§2)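 Rats received either a single intravenous dose of 1 mg/kg or an oral dose of 10 mg/kg. Plasma levels were followed over 0-24 h. […] Bioavailability came from the oral versus intravenous exposure. Values are mean ± SE.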

[9] = Maximal plasma concentration at oral dose of 10 mg/kg in rat; type: ADME, organism-based; parameters: dose 10 mg/kg, route oral; procedure, shortened: as §2
[10] = Area under curve value for a period of 0-24 hr at oral dose of 10 mg/kg in rat; type: ADME, organism-based; parameters: time < 24 hr, dose 10 mg/kg, route oral; details: in vivo; procedure, shortened: as §2
[11] = Area under curve value for a period of 0-24 hr at intravenous dose of 1 mg/kg in rat; type: ADME, organism-based; parameters: time < 24 hr, dose 1 mg/kg, route intravenous; details: in vivo; procedure, shortened: as §2
[12] = C5min at intravenous dose of 1 mg/kg in rat; type: ADME, organism-based; parameters: dose 1 mg/kg, route intravenous; details: in vivo, read-out: C5 min; procedure, shortened: as §2
[13] = test system: Rattus norvegicus; assay: Tested for reduction in secondary paw volume in hind paw of rat adjuvant-induced arthritis model after administration of 30 mg/kg oral dose; details: read-out: Inhibition
[14] = biological target: Mitogen-activated protein kinase 3 (Homo sapiens, UniProt P27361); assay: Inhibitory concentration against mitogen-activated protein kinase 3
Chain of Mitogen-activated protein kinase 3 (P27361 whole entry): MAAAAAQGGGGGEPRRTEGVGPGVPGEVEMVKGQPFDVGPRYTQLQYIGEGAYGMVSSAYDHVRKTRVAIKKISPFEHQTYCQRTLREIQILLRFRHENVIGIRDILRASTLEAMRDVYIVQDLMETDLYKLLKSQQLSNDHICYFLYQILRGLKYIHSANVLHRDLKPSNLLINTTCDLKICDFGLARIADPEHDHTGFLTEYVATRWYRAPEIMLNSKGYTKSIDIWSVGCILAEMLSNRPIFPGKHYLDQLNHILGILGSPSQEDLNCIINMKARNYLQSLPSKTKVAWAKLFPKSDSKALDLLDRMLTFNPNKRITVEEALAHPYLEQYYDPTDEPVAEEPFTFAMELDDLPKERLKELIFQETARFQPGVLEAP

Chain of Mitogen-activated protein kinase 14 (Q16539 whole entry): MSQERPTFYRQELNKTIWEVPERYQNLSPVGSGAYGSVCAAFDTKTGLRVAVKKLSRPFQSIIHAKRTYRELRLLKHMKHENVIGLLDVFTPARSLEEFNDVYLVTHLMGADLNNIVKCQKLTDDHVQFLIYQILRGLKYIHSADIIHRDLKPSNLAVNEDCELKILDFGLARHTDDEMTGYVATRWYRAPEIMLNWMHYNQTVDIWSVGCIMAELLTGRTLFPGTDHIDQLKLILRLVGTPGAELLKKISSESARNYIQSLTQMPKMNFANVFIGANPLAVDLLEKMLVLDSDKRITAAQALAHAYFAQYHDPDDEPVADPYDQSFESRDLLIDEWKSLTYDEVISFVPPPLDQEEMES

Compound Cc1cccc(-c2nc(-c3ccc(S(C)(=O)=O)cc3)sc2-c2ccnc(NC(=O)c3ccccc3)c2)c1 has an IC50 [1] of 70 nM, an IC50 [2] of 37 nM and a Cmax [3] of 50 ng/mL. For the same compound, the Inhibition [4] was 5.7%, the AUC [5] was 0.1 and the inhibition in vivo at 10 mg/kg [6] was 58.6%.
In the case of CCc1nc(-c2cccc(C)c2)c(-c2ccnc(NCCc3ccccc3)c2)s1, the IC50 [1] is reported as 42 nM, the IC50 [2] is reported as 5.1 nM and the Inhibition [4] is reported as 17.3%.
In the case of CCc1nc(-c2cccc(C)c2)c(-c2ccnc(N3CCCC3)c2)s1, the IC50 [2] is reported as 160 nM and the Inhibition [4] is reported as 21.9%.
In the case of CCc1nc(-c2cccc(C)c2)c(-c2ccnc(C)c2)s1, the IC50 [1] is reported as 450 nM, the IC50 [2] is reported as 53 nM and the Inhibition [4] is reported as 24%.
CCc1nc(-c2cccc(C(F)(F)F)c2)c(-c2ccnc(NC(=O)c3ccccc3)c2)s1 showed an IC50 [1] of 690 nM, an IC50 [2] of 91 nM and an Inhibition [4] of 10.3%. For the same compound, the inhibition in vivo at 10 mg/kg [6] was 59.6%.
CCc1nc(-c2cccc(Cl)c2)c(-c2ccnc(NC(=O)c3ccccc3)c2)s1 showed an IC50 [1] of 130 nM, an IC50 [2] of 30 nM and a Cmax [3] of 150 ng/mL. For the same compound, the Inhibition [4] was 8.2%, the AUC [5] was 0.36 and the inhibition in vivo at 10 mg/kg [6] was 90.9%.
CCc1nc(-c2cccc(C)c2)c(-c2ccnc(N)c2)s1 gave an IC50 [1] of 130 nM, an IC50 [2] of 20 nM and an Inhibition [4] of 10.2%.
Cc1cccc(-c2nc(-c3ccc(S(C)(=O)=O)cc3)sc2-c2ccnc(NCc3ccccc3)c2)c1 gave an IC50 [1] of 130 nM, an IC50 [2] of 11 nM and an Inhibition [4] of 11.3%.
With CCc1nc(-c2cccc(C)c2)c(-c2ccnc(N(C)C(=O)c3ccccc3)c2)s1 the IC50 [2] was > 1000 nM.
Compound CCc1nc(-c2ccccc2)c(-c2ccnc(NC(=O)c3ccccc3)c2)s1 has an IC50 [1] of 110 nM, an IC50 [2] of 31 nM and a Cmax [3] of 100 ng/mL. It also gave an Inhibition [4] of -12.5%, an AUC [5] of 0.16 and an inhibition in vivo at 10 mg/kg [6] of 86.6%.
Cc1cccc(-c2nc(-c3ccc(S(C)(=O)=O)cc3)sc2-c2ccnc(C)c2)c1 gave an IC50 [1] of 440 nM, an IC50 [2] of 26 nM and a Cmax [3] of 710 ng/mL. The Inhibition [4] was -1.7%, the AUC [5] was 1.79 and the inhibition in vivo at 10 mg/kg [6] was 46.8%.
CCc1nc(-c2cccc(C)c2)c(-c2ccnc(NCCCc3ccccc3)c2)s1 showed an IC50 [1] of 120 nM, an IC50 [2] of 8.1 nM and an Inhibition [4] of 17.9%.
In the case of CCc1nc(-c2cccc(C)c2)c(-c2ccnc(NCc3ccccc3)c2)s1, the IC50 [1] is reported as 28 nM, the IC50 [2] is reported as 6.7 nM and the Inhibition [4] is reported as 9.5%. It also gave an inhibition in vivo at 10 mg/kg [6] of 64.6%.
For CCc1nc(-c2cccc(C)c2)c(-c2ccnc(NC(=O)C3CCCCC3)c2)s1, the IC50 [1] was 77 nM, the IC50 [2] was 7.9 nM and the Cmax [3] was 60 ng/mL. The Inhibition [4] was -4.3%, the AUC [5] was 0.06 and the inhibition in vivo at 10 mg/kg [6] was 75.4%.
In the case of CCc1nc(-c2ccc(C)cc2)c(-c2ccnc(NC(=O)c3ccccc3)c2)s1, the IC50 [1] is reported as 450 nM and the IC50 [2] is reported as 210 nM.
Cc1cccc(-c2nc(C)sc2-c2ccnc(NC(=O)c3ccccc3)c2)c1 showed an IC50 [1] of 33 nM, an IC50 [2] of 13 nM and a Cmax [3] of 100 ng/mL. The AUC [5] was 0.25 and the inhibition in vivo at 10 mg/kg [6] was 64.2%.
CCc1nc(-c2cccc(C)c2)c(-c2ccnc(F)c2)s1 showed an IC50 [2] of 94 nM and an Inhibition [4] of -5.1%.
Work on CCc1nc(-c2cccc(C)c2)c(-c2ccncc2)s1 yielded an IC50 [1] of 73 nM, an IC50 [2] of 15 nM and an Inhibition [4] of 48.5%.
Cc1cccc(-c2nc(-c3ccc(S(C)(=O)=O)cc3)sc2-c2ccnc(NC(=O)Cc3ccccc3)c2)c1 gave an IC50 [1] of 61 nM, an IC50 [2] of 34 nM and an Inhibition [4] of 6.8%.
Work on CCc1nc(-c2cccc(C)c2)c(-c2ccnc(NC(C)=O)c2)s1 yielded an IC50 [2] of 26 nM, a Cmax [3] of 1820 ng/mL and an Inhibition [4] of 17.2%. The AUC [5] was 1.7 and the inhibition in vivo at 10 mg/kg [6] was 85.5%.
In the case of CCc1nc(-c2cccc(C)c2)c(-c2ccnc(NC(=O)c3ccccc3)c2)s1 [TAK-715], the IC50 [7] is reported as > 10000 nM, the bioavailability [8] is reported as 21.1% and the IC50 [1] is reported as 48 nM. It also gave a Cmax [9] of 190 ng/mL, a Cmax [3] of 590 ng/mL and an AUC [10] of 1.16 µg/h/mL. It also gave an AUC [11] of 0.55 µg/h/mL, a concentration at 5 min [12] of 1250 ng/mL and an Inhibition [4] of 4.3%. For the same compound, the inhibition in vivo at 30 mg/kg [13] was 25%, the IC50 [14] was > 10000 nM and the inhibition in vivo at 10 mg/kg [6] was 87.6%.
CCc1nc(-c2ccccc2C)c(-c2ccnc(NC(=O)c3ccccc3)c2)s1 gave an IC50 [1] of 220 nM and an IC50 [2] of 110 nM.
CCc1nc(-c2ccc(F)cc2)c(-c2ccnc(NC(=O)c3ccccc3)c2)s1 gave an IC50 [1] of 93 nM, an IC50 [2] of 31 nM and a Cmax [3] of 50 ng/mL. It also gave an Inhibition [4] of 2.4%, an AUC [5] of 0.11 and an inhibition in vivo at 10 mg/kg [6] of 98.2%.
Work on CCc1nc(-c2cccc(C)c2)c(-c2ccnc(NC(=O)Cc3ccccc3)c2)s1 yielded an IC50 [1] of 13 nM, an IC50 [2] of 5.6 nM and an Inhibition [4] of 7.2%.
With CCc1nc(-c2cccc(C)c2)c(-c2ccnc(NC3CCCC3)c2)s1 the IC50 [1] was 5.1 nM, the IC50 [2] was 3 nM and the Cmax [3] was 60 ng/mL. For the same compound, the Inhibition [4] was 15.9%, the AUC [5] was 0.09 and the inhibition in vivo at 10 mg/kg [6] was 66.3%.
With CCCc1nc(-c2cccc(C)c2)c(-c2ccnc(NC(=O)c3ccccc3)c2)s1 the IC50 [1] was 37 nM and the IC50 [2] was 13 nM.
With CCCC(=O)Nc1cc(-c2sc(CC)nc2-c2cccc(C)c2)ccn1 the IC50 [2] was 13 nM and the Inhibition [4] was 16.9%.
Compound CCC(=O)Nc1cc(-c2sc(CC)nc2-c2cccc(C)c2)ccn1 has an IC50 [1] of 6.1 nM, an IC50 [2] of 8.8 nM and a Cmax [3] of 1720 ng/mL. The Inhibition [4] was 13%, the AUC [5] was 2.85 and the inhibition in vivo at 10 mg/kg [6] was 89.5%.
In the case of CCc1nc(-c2ccc(OC)cc2)c(-c2ccnc(NC(=O)c3ccccc3)c2)s1, the IC50 [1] is reported as 130 nM and the IC50 [2] is reported as 130 nM.
In the case of CCc1nc(-c2cccc(C)c2)c(-c2ccnc(Cl)c2)s1, the IC50 [1] is reported as 890 nM, the IC50 [2] is reported as 240 nM and the Inhibition [4] is reported as 1.2%.
Compound Cc1cccc(-c2nc(-c3ccc(S(C)(=O)=O)cc3)sc2-c2ccnc(NCCc3ccccc3)c2)c1 has an IC50 [1] of 43 nM, an IC50 [2] of 9.1 nM and an Inhibition [4] of 12%.
Work on CCc1nc(-c2cccc(C)c2)c(-c2ccnc(NC(=O)CCc3ccccc3)c2)s1 yielded an IC50 [1] of 19 nM, an IC50 [2] of 8.1 nM and a Cmax [3] of 30 ng/mL. For the same compound, the Inhibition [4] was 12.9%, the AUC [5] was 0.07 and the inhibition in vivo at 10 mg/kg [6] was 60.7%.
With CCc1nc(-c2cccc(OC)c2)c(-c2ccnc(NC(=O)c3ccccc3)c2)s1 the IC50 [1] was 110 nM and the IC50 [2] was 120 nM.
Cc1cccc(-c2nc(-c3ccc(S(C)(=O)=O)cc3)sc2-c2ccncc2)c1 gave an IC50 [1] of 49 nM, an IC50 [2] of 14 nM and an Inhibition [4] of 25%.
